The source of these data is ChEMBL document CHEMBL1212780, “Anti-Clostridium difficile potential of tetramic acid derivatives from Pseudomonas aeruginosa quorum-sensing autoinducers” (Antimicrob Agents Chemother, 2010).

Data set [1] has as its system Clostridioides difficile. The experiment in a line: Antibacterial activity against Clostridium difficile assessed induction of bacteriolysis at 50 uM after 26 hrs. It is filed as functional, organism-based. An outline of the steps:
(§1)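 Anaerobic cultures in supplemented BHI were incubated with compound (30 or 50 μM depending on compound) for 26 h at 37°C. OD600 was read at each time point to follow growth and lysis, compared with an untreated control.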

Data set [2] concerns Clostridioides difficile. The experiment in a line: Antibacterial activity against Clostridium difficile 1 assessed as inhibition of bacterial viability after 24 hrs. It is filed as functional, organism-based. An outline of the steps: (§2)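 Four clinical isolates from pseudomembranous colitis patients, grown anaerobically at 37°C in BHI broth with 1% yeast extract and 0.1% L-cysteine. Broth cultures exposed 24 h to a range of compound concentrations (autoinducers at 50 μM). Viable counts made by plating 10-fold serial dilutions on sheep-blood Mueller-Hinton agar; n = 3.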

In data set [3] the test system is Clostridioides difficile. As to the kind of experiment: Antibacterial activity against Clostridium difficile 2 assessed as inhibition of bacterial viability after 24 hrs. It counts as functional, organism-based. Put shortly: as §2
Data set [4] has as its system Clostridioides difficile. The experiment in a line: Antibacterial activity against Clostridium difficile 3 assessed as inhibition of bacterial viability after 24 hrs. It is filed as functional, organism-based. Put shortly:
as §2

Data set [5] relates to Clostridioides difficile. As to the kind of experiment: Antibacterial activity against Clostridium difficile 4 assessed as inhibition of bacterial viability after 24 hrs. It counts as functional, organism-based. Put shortly: as §2
Data set [6] has as its system Clostridioides difficile. The experiment in a line: Antibacterial activity against Clostridium difficile assessed as induction of morphological changes at 50 uM after 30 mins by Gram staining. It counts as functional, organism-based. An outline of the steps:
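Bacteria grown 24 h at 37°C, pelleted at 5,000 rpm for 5 min, then exposed to compound at 50 μM for the stated time. Gram-stained and examined by light microscopy, compared with untreated cells.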

Data set [7] relates to Clostridioides difficile. The experiment in a line: Antibacterial activity against Clostridium difficile assessed as induction of changes in cell surface structures by electron microscopy. It is filed as functional, organism-based. An outline of the steps: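 Postfixed 1 h in 1% OsO4, ethanol-dehydrated and Epon-embedded. Surface structure of treated cells compared with control cells.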

Data set [8] concerns Clostridioides difficile. The experiment in a line: Drug uptake in Clostridium difficile assessed as dansylated compound accumulation at cell surface by electron microscopy. It is filed as ADME, organism-based. Put shortly: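 Bacteria treated with dansyl-labelled compound, fixed in 0.5% glutaraldehyde/2% paraformaldehyde at 4°C for 1 h without osmium, and embedded in Unicryl. Ultrathin sections blocked in 1.5% BSA, then rabbit anti-dansyl (1:100, 2 h, room temperature) and 10-nm gold anti-rabbit IgG (1:20, 30 min). Nonimmune serum used as negative control.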

In data set [9] the test system is Clostridioides difficile. As to the kind of experiment: Induction of lipid membranes composition changes in Clostridium difficile by NMR spectroscopy. It is filed as functional, organism-based.
The subject of data set [10] is Clostridioides difficile. As to the kind of experiment: Antibacterial activity against Clostridium difficile assessed as inhibition of bacterial viability at 3 to 50 uM after 24 hrs. It is filed as functional, organism-based. Put shortly: (§3)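 Cultured anaerobically for 24 h at 37°C in supplemented BHI broth with a range of compound concentrations. Survivors counted by plating 10-fold serial dilutions. Detection limit 2 log CFU/ml. Compared against bacteria grown without compound.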

The test system of data set [11] is Clostridioides difficile. As to the kind of experiment: Antibacterial activity against Clostridium difficile assessed induction of bacteriolysis at 30 uM after 26 hrs. It is filed as functional, organism-based. Put shortly: as §1
Data set [12] deals with Clostridioides difficile. The experiment in a line: Antibacterial activity against Clostridium difficile assessed as inhibition of bacterial viability at 10 uM after 24 hrs relative to untreated control. It is filed as functional. An outline of the steps: as §3
In data set [13] the test system is Clostridioides difficile. The experiment in a line: Antibacterial activity against Clostridium difficile 1 assessed as inhibition of bacterial viability at 50 uM after 24 hrs. It counts as functional, organism-based. Put shortly: (§4)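 C. difficile clinical isolates from pseudomembranous colitis patients, grown anaerobically at 37°C in BHI broth with 1% yeast extract and 0.1% L-cysteine. Cultured 24 h with compound, then viable counts taken by plating serial 10-fold dilutions on Mueller-Hinton agar with 5% sheep blood. n = 3. Detection limit 2 log CFU/ml.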

Data set [14] deals with Clostridioides difficile. As to the kind of experiment: Antibacterial activity against Clostridium difficile 2 assessed as inhibition of bacterial viability at 50 uM after 24 hrs. It counts as functional, organism-based. Put shortly:
as §4

Data set [15] deals with Clostridioides difficile. The experiment in a line: Antibacterial activity against Clostridium difficile 3 assessed as inhibition of bacterial viability at 50 uM after 24 hrs. It counts as functional, organism-based. Put shortly:
as §4

Data set [16] relates to Clostridioides difficile. As to the kind of experiment: Antibacterial activity against Clostridium difficile 4 assessed as inhibition of bacterial viability at 50 uM after 24 hrs. It counts as functional, organism-based. Put shortly:
as §4

Activity calls are given as the source filed them. No cut-off for these calls is given here.

With `CCCCCCCCC/C(O)=C1/C(=O)N[C@@H](CCO)C1=O`, the result in the data set with Clostridioides difficile [1], with Clostridioides difficile [6], with Clostridioides difficile [7] and in the data set on Clostridioides difficile [9] was Active. Moreover, the inhibition entry in the data set on Clostridioides difficile [2], in the data set with Clostridioides difficile [3], in the data set on Clostridioides difficile [4] and with Clostridioides difficile [5] was “Dose-dependent effect” each time. In addition, the Drug uptake result in the data set on Clostridioides difficile [8] was “Active”.
`CCCCCCCCC/C(O)=C1\C(=O)CN(C)C1=O`: the inhibition result with Clostridioides difficile [10] was “Active”. In addition, the outcome with Clostridioides difficile [11] was Active.
Regarding `CCCCCCCCC/C(O)=C1\C(=O)CNC1=O`, the inhibition result with Clostridioides difficile [10] is “Active”. For the same molecule, in the data set with Clostridioides difficile [12], the “fold change (FC)” value is 100000. Moreover, in the data set with Clostridioides difficile [11], the result was Active.
With `CCC/C(O)=C1/C(=O)N[C@@H](CCO)C1=O`, in the data set with Clostridioides difficile [10], the inhibition entry was “Active”.
Take `CCCCCCCCC/C(O)=C1/C(=O)N[C@H](CCO)C1=O`: the outcome in the data set on Clostridioides difficile [1] was Active. In addition, the Drug uptake result with Clostridioides difficile [8] is “Active”. Further, the inhibition entry in the data set on Clostridioides difficile [10] is “Active”.
Take `CCCCCCCCC/C(OC)=C1/C(=O)N[C@@H](CCO)C1=O`: the inhibition result with Clostridioides difficile [10] is “Active”.
Consider `CCCCCCCCC/C(O)=C1/C(=O)N[C@@H](C)C1=O`, for which, in the data set with Clostridioides difficile [1], the outcome was Active. The Drug uptake entry in the data set with Clostridioides difficile [8] was “Active”. Also, in the data set on Clostridioides difficile [10], the inhibition result was “Active”.
As for `CCCC(=O)N[C@H]1CCOC1=O`, the inhibition entry in the data set on Clostridioides difficile [13], in the data set on Clostridioides difficile [14], with Clostridioides difficile [15] and with Clostridioides difficile [16] was “inactive” each time.
Regarding `CCCCCCCCCC(=O)CC(=O)N[C@H]1CCOC1=O`, the inhibition result in the data set on Clostridioides difficile [13], in the data set with Clostridioides difficile [14], with Clostridioides difficile [15] and with Clostridioides difficile [16] was “inactive” in each case. In addition, the result with Clostridioides difficile [7] and with Clostridioides difficile [9] was inactive.
